{"data": "Assay results gathered from unrelated publications", "target": "cAMP-dependent protein kinase catalytic subunit alpha (PRKACA, Homo sapiens, UniProt P17612)", "note": "Compare with care: the assays were run in different laboratories."}
{"SMILES": "COc1ccc2oc(-c3ccc4nc(N)oc4c3)c/c(=N\\c3ccccc3NC(=O)CCN)c2c1", "test": "binding", "setting": "1 µM", "measurement": "remaining binding", "value": "111%"}
{"SMILES": "CO[C@@H]1[C@H](N(C)C(=O)c2ccccc2)C[C@H]2O[C@]1(C)n1c3ccccc3c3c4c(c5c6ccccc6n2c5c31)C(=O)NC4", "test": "enzyme activity, inhibitor", "setting": "1 µM", "measurement": "inhibition", "value": "59%"}
{"SMILES": "CCCCC(=O)Nc1ccc(-c2ccc3ncn(CCC)c(=O)c3c2)cn1", "test": "binding, competition with immobilised ligand", "setting": "0.5 µM", "measurement": "remaining binding", "value": "97%"}
{"SMILES": "C#Cc1cnc(Nc2ccnc(CO)c2)nc1Nc1ccccc1S(C)(=O)=NC#N (centres unmarked)", "test": "cell-free assay", "setting": "1 µM", "measurement": "remaining signal", "value": "100%"}
{"SMILES": "CN1CCN(C(=O)c2ccc(NC(=O)Nc3ccc(N(C)c4ccnc(Nc5ccc(CS(C)(=O)=O)cc5)n4)cc3)cc2)CC1", "test": "cell-free assay", "setting": "1 µM", "measurement": "remaining signal", "value": "100%"}
{"SMILES": "N#Cc1ccc(NC(=O)Nc2ccccc2)cc1", "test": "cell-free assay, competition with immobilised ligand", "setting": "25 µM", "measurement": "remaining binding", "value": "85%"}
{"SMILES": "C=CC(=O)N1CCC([C@@H]2CCNc3c(C(N)=O)c(-c4ccc(Oc5ccccc5)cc4)nn32)CC1", "test": "enzyme activity, inhibitor", "setting": "1 µM", "measurement": "inhibition", "value": "9%"}
{"SMILES": "COc1ccc2[nH]c3c4[nH]c5ccc(OC)cc5c4c4c(c3c2c1)C(=O)NC4=O", "test": "cell-free assay", "setting": "1 µM", "measurement": "remaining signal", "value": "87%"}
